According to ChEMBL document CHEMBL4177753, “Structural Modification of Natural Product Ganomycin I Leading to Discovery of a α-Glucosidase and HMG-CoA Reductase Dual Inhibitor Improving Obesity and Metabolic Dysfunction in Vivo” (J Med Chem, 2018):
Active and inactive are the calls of the source. No cut-off for these calls is given here.

Experiments:
Mus musculus [1] = test: Toxicity in C57BL/6J mouse assessed as effect on free diet blood glucose levels at 30 mg/kg administered daily via oral gavage for 3 months; format: organism-based; settings: in vivo
In short: (§1)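 Long-term safety study in C57BL/6J mice, 20 male and 20 female, sorted by gender, blood glucose and body weight into four groups (n = 10 each). Treated groups of each sex got 30.0 mg/kg daily by oral gavage in soybean vehicle. Vehicle groups got an equal volume of soybean. Dosing ran three months, with behavior, survival, body weight, blood glucose, liver function and organ coefficients recorded.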

Mus musculus [2] = test: Toxicity in C57BL/6J mouse assessed as effect on behavior at 30 mg/kg administered daily via oral gavage for 3 months; format: organism-based; settings: in vivo; in short: as §1
Mus musculus [3] = test: Decrease in nitrate levels in ob/ob mouse colonic lumen at 3 mg/kg administered daily via oral gavage for 31 days by Griess assay; format: functional, organism-based
In short: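 Male ob/ob mice dosed daily by gavage in soybean vehicle. Nitrate measured in intestinal contents by Griess assay.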

Mus musculus [4] = test: Hypolipidemic activity in ob/ob mouse assessed as decrease in liver free fatty acid levels at 0.3 to 3 mg/kg administered daily via oral gavage for 31 days; format: functional, organism-based
Mus musculus [5] = test: Toxicity in C57BL/6J mouse assessed as effect on survival at 30 mg/kg administered daily via oral gavage for 3 months; format: organism-based; settings: in vivo; in short: as §1
Mus musculus [6] = test: Hypolipidemic activity in antibiotic-treated ob/ob mouse assessed as decrease in plasma total cholesterol levels at 3 mg/kg administered daily via oral gavage for 3 weeks; format: functional, organism-based
In short: (§2)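 Male ob/ob mice pretreated three weeks with ampicillin (1 g/L), vancomycin, neomycin, gentamycin and erythromycin. Groups of n = 8 given 3.0 mg/kg/day orally in soybean vehicle versus vehicle. Plasma and hepatic lipids, fasting glucose, OGTT (glucose 2 g/kg after overnight fast) and HbA1c measured.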

Mus musculus [7] = test: Upregulation of Muc-5 mRNA expression in ob/ob mouse ileum at 3 mg/kg administered daily via oral gavage for 31 days by RNA-seq analysis; format: functional, organism-based
Mus musculus [8] = test: Hypolipidemic activity in ob/ob mouse assessed as decrease in plasma free fatty acid levels administered daily via oral gavage for 31 days; format: functional, organism-based
Mus musculus [9] = test: Hypolipidemic activity in ob/ob mouse assessed as decrease in plasma LDL-C levels at 1 mg/kg administered daily via oral gavage for 31 days relative to vehicle-treated control; format: functional; set-up: scale not given: the % may be the effect or the level left
Mus musculus [10] = test: Hypoglycemic activity in ob/ob mouse assessed as decrease in blood glucose AUC at 0.3 to 3 mg/kg administered daily via oral gavage for 25 days by OGTT; format: functional, organism-based
In short: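 Male ob/ob or high-fat-diet C57BL/6J mice dosed daily by gavage at 0.3–3.0 mg/kg. OGTT: glucose 2 g/kg orally after overnight fast. ITT: insulin 0.6 U/kg i.p. after 4 h fast. Glucometer readings at 0, 40, 80 and 120 min; AUC computed from the curves.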

Mus musculus [11] = test: Hypolipidemic activity in ob/ob mouse assessed as decrease in plasma triglyceride levels administered daily via oral gavage for 31 days; format: functional, organism-based
Mus musculus [12] = test: Hypolipidemic activity in ob/ob mouse assessed as decrease in fat deposition in liver at 3 mg/kg administered daily via oral gavage for 31 days by […] staining-based microscopic method; format: functional, organism-based
In short: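 Male ob/ob mice dosed by gavage (soybean vehicle); liver and abdominal white adipose tissue fixed in 10% formaldehyde-PBS pH 7.4, paraffin-embedded, sectioned, stained with H&E, Oil Red O or sirius red, and examined by light microscopy.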

Mus musculus [13] = test: Hypolipidemic activity in antibiotic-treated ob/ob mouse assessed as decrease in hepatic total cholesterol levels at 3 mg/kg administered daily via oral gavage for 3 weeks; format: functional, organism-based; in short: as §2
Lachnospiraceae = test: Increase in Lachnospiraceae levels in cecum of ob/ob mouse assessed as increase in level of gut butyrate at 3 mg/kg administered daily via oral gavage for 31 days by GC-MS analysis; format: functional, organism-based
In short: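 Feces collected from ob/ob mice after 3.0 mg/kg gavage treatment; samples lyophilized, ground, 40 mg powder extracted with 1 mL MeOH, sonicated, centrifuged; supernatant analysed for short-chain fatty acids by GC-MS.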

[14] = Half life in Sprague-Dawley rat at 2 mg/kg, po; format: ADME, organism-based; settings: in vivo
In short: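 Male Sprague-Dawley rats (n = 6, 0.21–0.23 kg), single oral dose 2.0 mg/kg. Orbital blood sampled 0–16 h into heparinized tubes. Plasma was protein-precipitated with methanol, with internal standard added. Quantified by UPLC-ESI(+)-QTOF-MS in SIM mode on a C18 column with a methanol/0.3% formic acid water gradient. Linear range 0.54–107 ng/ml.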

Mus musculus [15] = test: Downregulation of Tnfa mRNA expression in ob/ob mouse ileum at 3 mg/kg administered daily via oral gavage for 31 days by RNA-seq analysis; format: functional, organism-based
Mus musculus [16] = test: Hypoglycemic activity in ob/ob mouse assessed as decrease in free diet blood glucose levels administered daily via oral gavage for 28 days; format: functional, organism-based
In short: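 Male ob/ob mice, n = 10 per group, daily gavage at 0.3, 1.0 or 3.0 mg/kg in soybean vehicle. Fasting and free-diet blood glucose and HbA1c measured.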

Mus musculus [17] = test: Upregulation of Pparg mRNA expression in ob/ob mouse ileum at 3 mg/kg administered daily via oral gavage for 31 days by RNA-seq analysis; format: functional, organism-based
Mus musculus [18] = test: Reduction of liver TNF-alpha levels in ob/ob mouse at 3 mg/kg administered daily via oral gavage for 31 days by DAPI staining/immunofluorescence-based confocal microscopic method; format: functional, organism-based
In short: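 Liver from ob/ob mice dosed at 3.0 mg/kg by gavage; tissue methanol-fixed, blocked in PBS with 5% BSA, stained with anti-TNFα (1:200) and Alexa Fluor 610 secondary (1:250), nuclei with DAPI; confocal imaging, per-cell TNFα expression quantified.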

Mus musculus [19] = test: Antifibrotic activity in ob/ob mouse assessed as decrease in hepatic hydroxyproline levels at 3 mg/kg administered daily via oral gavage for 31 days; format: functional, organism-based
Betaproteobacteria = test: Decrease in Betaproteobacteria levels in cecum of ob/ob mouse at 1 to 3 mg/kg administered daily via oral gavage for 31 days by 16S rRNA gene high-throughput sequencing method; format: functional, organism-based
In short: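 Male ob/ob mice dosed daily by gavage at 1.0 or 3.0 mg/kg, compared with vehicle group. DNA extracted from about 150 mg caecum contents. 16S rRNA V3–V4 region amplified and sequenced on Illumina HiSeq PE250. Community compared by NMDS/MRPP; discriminant taxa identified by LEfSe.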

Mus musculus [20] = test: Hypolipidemic activity in antibiotic-treated ob/ob mouse assessed as decrease in hepatic free fatty acid levels at 3 mg/kg administered daily via oral gavage for 3 weeks; format: functional, organism-based; in short: as §2
Mus musculus [21] = test: Hypolipidemic activity in antibiotic-treated ob/ob mouse assessed as decrease in hepatic triglycerides levels at 3 mg/kg administered daily via oral gavage for 3 weeks; format: functional, organism-based; in short: as §2
[22] = Chemical stability of the compound at 0.4 mg/ml at room temperature after 3 weeks by HPLC method; format: physicochemical; settings: 504 h
Mus musculus [23] = test: Upregulation of Muc-1 mRNA expression in ob/ob mouse ileum at 3 mg/kg administered daily via oral gavage for 31 days by RNA-seq analysis; format: functional, organism-based
Mus musculus [24] = test: Hypolipidemic activity in ob/ob mouse assessed as decrease in plasma triglyceride levels at 3 mg/kg administered daily via oral gavage for 31 days relative to vehicle-treated control; format: functional; set-up: scale not given: the % may be the effect or the level left

CC(C)=CCC/C(C)=C/CCC1=C[C@H](c2ccc(C(C)(C)C)cc2)OC1=O
Activity (Mus musculus [1]): Non-Toxic | Activity (Mus musculus [2]): Non-Toxic | Activity (Mus musculus [3]): Active | Activity (Mus musculus [4]): Active | Activity (Mus musculus [5]): Non-Toxic | Activity (Mus musculus [6]): inactive | Activity (Mus musculus [7]): Active | Activity (Mus musculus [8]): Dose-dependent effect | Activity (Mus musculus [9]): 43% | Activity (Mus musculus [10]): Active | Activity (Mus musculus [11]): Dose-dependent effect | Activity (Mus musculus [12]): Active | Activity (Mus musculus [13]): inactive | Activity (Lachnospiraceae): Active | half-life [14]: 108 min | Activity (Mus musculus [15]): Active | Activity (Mus musculus [16]): Dose-dependent effect | Activity (Mus musculus [17]): Active | Activity (Mus musculus [18]): Active | Activity (Mus musculus [19]): Active | Activity (Betaproteobacteria): Active | Activity (Mus musculus [20]): inactive | Activity (Mus musculus [21]): inactive | Stability [22]: Stable | Activity (Mus musculus [23]): Active | Activity (Mus musculus [24]): 47%
